# Test results as given in ChEMBL document CHEMBL4699585, “Evaluation of the Pharmacophoric Role of the O-O Bond in Synthetic Antileishmanial Compounds: Comparison between 1,2-Dioxanes and Tetrahydropyrans” (J Med Chem, 2020).
# Activity calls are given as the source filed them. The rule behind the calls is not given here.
# What was measured:
# [1] = Drug localization in Leishmania donovani MHOM/NP/O2/BPK282/0cl4 promastigote at IC50 […] by TO-PRO-3 dye based confocal microscopy analysis; format: ADME
# [2] = test system: Leishmania donovani; test: Antileishmanial activity against sitamaquine-resistant wild type promastigote stage of Leishmania donovani MHOM/ET/67/HU3 infected in mouse macrophages assessed as reduction in parasite viability measured after 48 hrs by Giemsa staining-based assay; format: functional, organism-based; details: MHOM/ET/67/HU3, Macrophage
# [3] = test system: Leishmania donovani; test: Antileishmanial activity against wild type promastigote stage of Leishmania donovani LV9 infected in mouse macrophages assessed as reduction in parasite viability measured after 48 hrs by Giemsa staining-based assay; format: functional, organism-based; details: LV9, 48 h
# [4] = test system: Leishmania donovani; test: Antileishmanial activity against Leishmania donovani MHOM/MA(BE)/67/ITMAP263 promastigotes infected in primary mouse peritoneal macrophage assessed as reduction in parasite viability measured after 4 days by Giemsa staining-based assay; format: functional, organism-based; details: MHOM/MA(BE)/67/ITMAP263, Peritoneal macrophage, 96 h
# [5] = test system: Leishmania donovani; test: Antileishmanial activity against Leishmania donovani promastigotes assessed as reduction in parasite viability in presence of 50 uM iron chelator desferrioxamine measured after 24 hrs by microplate alamar blue assay; format: functional, organism-based
# Summary of the method: (§1)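 L. donovani promastigotes (MHOM/NP/02/BPK282/0cl4, late log/stationary phase) seeded at 10^6 cells/mL in complete HOMEM, preincubated 24 h at 26 °C with desferrioxamine at four nontoxic doses (1:2 dilutions). Compounds added over a range spanning each one's IC50. Viability read by alamarBlue absorbance at 550/630 nm. FIC values plotted as isobolograms. Duplicates.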
# [6] = test system: Leishmania donovani; test: Antileishmanial activity against Leishmania donovani promastigotes assessed as reduction in parasite viability in presence of 100 uM iron chelator desferrioxamine measured after 24 hrs by microplate alamar blue assay; format: functional, organism-based; summary of the method: as §1
# [7] = test system: Leishmania donovani; test: Induction of ROS generation in Leishmania donovani promastigotes assessed as increase in intracellular ROS level at IC50 measured after 24 hrs by H2DCFDA probe based fluorimetry analysis; format: functional, organism-based
# [8] = test system: Leishmania donovani; test: Antileishmanial activity against Leishmania donovani promastigotes assessed as reduction in parasite viability in presence of […] iron chelator desferrioxamine measured after 24 hrs by microplate alamar blue assay; format: functional, organism-based; summary of the method: as §1
# [9] = test system: Leishmania donovani; test: Additive antileishmanial activity against Leishmania donovani promastigotes measured after 24 hrs in presence of iron chelator desferrioxamine by microplate alamar blue assay; format: functional, organism-based; summary of the method: as §1
# [10] = test system: Leishmania donovani; test: Antileishmanial activity against Leishmania donovani promastigotes assessed as reduction in parasite viability in presence of 25 uM iron chelator desferrioxamine measured after 24 hrs by microplate alamar blue assay; format: functional, organism-based; summary of the method: as §1
# [11] = test system: Leishmania donovani; test: Induction of ROS generation in Leishmania donovani promastigotes assessed as increase in intracellular ROS level at IC50 measured up to 60 mins by H2DCFDA probe based fluorimetry analysis; format: functional, organism-based; details: time min <=60
# [12] = Drug localization in cytoplasm of Leishmania donovani MHOM/NP/O2/BPK282/0cl4 promastigote at IC50 incubated for 40 to 45 mins by TO-PRO-3 dye based confocal microscopy analysis; format: ADME, subcellular; details: time 40-45 min
# [13] = Drug localization in kinetoplast of Leishmania donovani MHOM/NP/O2/BPK282/0cl4 promastigote at IC50 incubated for 40 to 45 mins by TO-PRO-3 staining based confocal microscopy analysis; format: ADME, subcellular; details: time 40-45 min
# [14] = Drug localization in nucleus of Leishmania donovani MHOM/NP/O2/BPK282/0cl4 promastigote at IC50 incubated for 40 to 45 mins by TO-PRO-3 staining based confocal microscopy analysis; format: ADME, subcellular; details: time 40-45 min
# [15] = test system: Leishmania donovani; test: Antileishmanial activity against amastigotes stage of Leishmania donovani D10 infected in mouse RAW264.7 cells assessed as reduction in cell viability incubated from 24 to 72 hrs by Giemsa staining-based assay; format: functional, organism-based; details: D10, RAW264.7
# [16] = test system: Leishmania donovani; test: Antileishmanial activity against HePC-resistant wild type promastigote stage of Leishmania donovani MHOM/ET/67/HU3 infected in mouse macrophages assessed as reduction in parasite viability measured after 48 hrs by Giemsa staining-based assay; details: MHOM/ET/67/HU3, Macrophage
# [17] = test system: Leishmania donovani; test: Induction of ROS generation in Leishmania donovani promastigotes at 22 uM measured after 24 hrs by H2DCFDA probe based fluorimetry analysis; format: functional, organism-based
# Summary of the method: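 Late log/stationary L. donovani promastigotes seeded at 10^6 cells mL–1 in HOMEM with 20% FBS and treated 24 h at 26 °C; untreated cells served as negative control. Cells were washed in PBS (pH 7.4), loaded with 10 μM H2DCFDA and kept 35 min in the dark at 26 °C. DCF fluorescence read at ex 488/em 530 nm over 1–60 min. Three independent experiments, each in triplicate.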
compound,measurement,setting,value
CCCCC1(CCCC)CO[C@@](C)(OC)[C@@H](CNCCCCNc2c3ccc(Cl)cc3nc3ccc(OC)cc23)C1 (racemic),Drug uptake,[1],Active
COc1ccc(N[C@@]2(C(F)(F)F)O[C@@H]3C[C@@]4(C)C[C@H]5[C@H](C)CC[C@@H]([C@H]2C)[C@@]35OO4)cc1,IC50,[2],0.38 µM
same,IC50,[3],1.5 µM
C=CCO[C@@]1(C(F)(F)F)O[C@@H]2C[C@@]3(C)C[C@H]4[C@H](C)CC[C@@H]([C@H]1C)[C@@]24OO3,IC50,[2],1.6 µM
same,IC50,[3],6.3 µM
NC[C@@H]1O[C@H](O[C@H]2[C@@H](O)[C@H](O[C@@H]3[C@@H](O)[C@H](N)C[C@H](N)[C@H]3O[C@H]3O[C@H](CO)[C@@H](O)[C@H](O)[C@H]3N)O[C@@H]2CO)[C@H](N)[C@@H](O)[C@@H]1O [PAROMOMYCIN],IC50,[4],19.7 µM
CCCCC1(CCCC)CO[C@@](C)(OC)[C@@H](CNCCCn2ccnc2)C1 (racemic),IC50,[5],5.6 µM
same,IC50,[6],4.6 µM
same,Activity,[7],Active
same,IC50,[8],5.4 µM
same,Activity,[9],Active
same,IC50,[10],5.3 µM
same,Activity,[11],Active
CCCCC1(CCCC)C[C@H](CNCCCn2ccnc2)[C@](C)(OC)OO1 (racemic),IC50,[5],9.3 µM
same,IC50,[6],6.5 µM
same,Activity,[7],Active
same,IC50,[8],6.6 µM
same,Activity,[9],Active
same,IC50,[10],8.9 µM
same,Activity,[11],Active
CCCCC1(CCCC)C[C@H](CNCCCCNc2ccc([N+](=O)[O-])c3nonc23)[C@](C)(OC)OO1 (racemic),Drug uptake,[12],Active
same,Drug uptake,[13],Active
same,Drug uptake,[14],Not Active
OCCCCCCC1CCOOC2(CCCCCCCCCCC2)OOC1 (configuration not stated),IC50,[15],6.7 µM
CCCCCCCCCCCCCCCCOP(=O)([O-])OCC[N+](C)(C)C [MILTEFOSINE],IC50,[2],1.9 µM
same,IC50,[16],68.1 µM
same,Activity,[17],Active
